Experimental data from ChEMBL document CHEMBL5724801, “EUbOPEN Chemogenomics Library - Multiplex” (2024).
“And” between values parts separate entries of the source, which are not always exact repeats. Equal entries are not always repeated.

Test system: Fibroblast
Experiment: Multiplex assay against human fibroblast
Type: toxicity, cell-based
Summary of the method: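 Live cells were stained at seeding with Hoechst33342, BioTracker Green Microtubule Cytoskeleton Dye, MitoTracker Red and Annexin V Alexa Fluor 680. Following compound addition, they were imaged on a CQ1 microscope at 37°C and 5% CO2 and gated by CellPathfinder machine learning into Hoechst high-intensity objects or normal cells, with normal cells split into healthy, pyknosed or fragmented nuclei and pyknosed cells into mitotic or apoptotic. Tubulin, mitochondrial-mass and membrane-permeability phenotypes are per cents of healthy-nucleus cells.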

[1] = 12 h, 1 µM, compound concentration 1 uM
[2] = 12 h, 10 µM, compound concentration 10 uM
[3] = 24 h, 1 µM, compound concentration 1 uM
[4] = 24 h, 10 µM, compound concentration 10 uM
[5] = 48 h, 1 µM, compound concentration 1 uM
[6] = 48 h, 10 µM, compound concentration 10 uM

Cc1cc(C)c(NC(=O)C2CC3CCC2C3)c(C)c1 (centres undefined)
Population Apoptotic (%) [1]: 12% and 10% | Population Fragmented Nuclei (%) [1]: 14.14% and 5.66% | Population Healthy Nuclei (%) [1]: 59.69% and 81.76% | Population Hoechst High Intensity Objects (%) [1]: 0% | Population Membrane Permeable-Phenotype (%) [1]: 3.51% and 5.38% | Population Mitochondria Different-Phenotype (%) [1]: 7.02% and 6.92% | Population Mitotic Cells (%) [1]: 88% and 90% | Population Normal (%) [1]: 100% | Population Pyknosed Nuclei (%) [1]: 26.18% and 12.58% | Population Tubulin-Different-Phenotype (%) [1]: 12.28% and 22.31% | Total Cell Count [1]: 191 and 159 | Population Apoptotic (%) [2]: 10% and 7.69% | Population Fragmented Nuclei (%) [2]: 12.88% and 9.48% | Population Healthy Nuclei (%) [2]: 62.58% and 78.2% | Population Hoechst High Intensity Objects (%) [2]: 0% | Population Membrane Permeable-Phenotype (%) [2]: 3.92% and 3.64% | Population Mitochondria Different-Phenotype (%) [2]: 10.78% and 7.27% | Population Mitotic Cells (%) [2]: 90% and 92.31% | Population Normal (%) [2]: 100% | Population Pyknosed Nuclei (%) [2]: 24.54% and 12.32% | Population Tubulin-Different-Phenotype (%) [2]: 11.76% and 19.39% | Total Cell Count [2]: 163 and 211 | Population Apoptotic (%) [3]: 16.28% and 15.38% | Population Fragmented Nuclei (%) [3]: 13.89% and 7.5% | Population Healthy Nuclei (%) [3]: 66.2% and 84.38% | Population Hoechst High Intensity Objects (%) [3]: 0% | Population Membrane Permeable-Phenotype (%) [3]: 9.09% and 3.7% | Population Mitochondria Different-Phenotype (%) [3]: 5.59% and 6.67% | Population Mitotic Cells (%) [3]: 83.72% and 84.62% | Population Normal (%) [3]: 100% | Population Pyknosed Nuclei (%) [3]: 19.91% and 8.12% | Population Tubulin-Different-Phenotype (%) [3]: 12.59% and 16.3% | Total Cell Count [3]: 216 and 160 | Population Apoptotic (%) [4]: 9.38% and 12% | Population Fragmented Nuclei (%) [4]: 8.88% and 6.07% | Population Healthy Nuclei (%) [4]: 72.19% and 82.24% | Population Hoechst High Intensity Objects (%) [4]: 0% | Population Membrane Permeable-Phenotype (%) [4]: 7.38% and 2.84% | Population Mitochondria Different-Phenotype (%) [4]: 7.38% and 8.52% | Population Mitotic Cells (%) [4]: 90.62% and 88% | Population Normal (%) [4]: 100% | Population Pyknosed Nuclei (%) [4]: 18.93% and 11.68% | Population Tubulin-Different-Phenotype (%) [4]: 22.13% and 22.73% | Total Cell Count [4]: 169 and 214 | Population Apoptotic (%) [5]: 30.77% and 13.33% | Population Fragmented Nuclei (%) [5]: 8.78% and 7.14% | Population Healthy Nuclei (%) [5]: 84.88% and 83.12% | Population Hoechst High Intensity Objects (%) [5]: 0% | Population Membrane Permeable-Phenotype (%) [5]: 1.15% and 5.47% | Population Mitotic Cells (%) [5]: 69.23% and 86.67% | Population Normal (%) [5]: 100% | Population Pyknosed Nuclei (%) [5]: 6.34% and 9.74% | Population Tubulin-Different-Phenotype (%) [5]: 8.62% and 19.53% | Total Cell Count [5]: 205 and 154 | Population Apoptotic (%) [6]: 50% and 17.65% | Population Fragmented Nuclei (%) [6]: 9.04% and 4.07% | Population Healthy Nuclei (%) [6]: 87.77% and 88.24% | Population Hoechst High Intensity Objects (%) [6]: 0% | Population Membrane Permeable-Phenotype (%) [6]: 1.82% and 2.56% | Population Mitochondria Different-Phenotype (%) [6]: 10.91% and 6.15% | Population Mitotic Cells (%) [6]: 50% and 82.35% | Population Normal (%) [6]: 100% | Population Pyknosed Nuclei (%) [6]: 3.19% and 7.69% | Total Cell Count [6]: 188 and 221
